{
  "source": "ChEMBL document CHEMBL1122179",
  "about": "“1-(alkylamino)isochromans: hypotensives with peripheral and central activities” (J Med Chem, 1982)",
  "key": {"Rattus norvegicus [1]": {"system": "Rattus norvegicus", "experiment": "Delta BP refers to oral hypotensive activity of compound which is evaluated at 4 hr and 24 hr in restrained, normotensive conscious rats at a dose of 50 mg/kg; -11/-16", "assay_type": "functional", "procedure,_shortened": "(§1)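 Female Sprague-Dawley rats, normotensive, restrained in a towel. Blood pressure was read directly via chronic indwelling aortic cannulas exteriorized at the nape, before and 4 and 24 h after an oral dose suspended in carboxymethylcellulose (10 mL/kg). Values from two animals were averaged at each time; a mean change of at least 5 mmHg was taken as significant (p < 0.05).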"}, "Rattus norvegicus [2]": {"system": "Rattus norvegicus", "experiment": "Delta BP refers to oral hypotensive activity of compound which is evaluated at 4 hr and 24 hr in restrained, normotensive conscious rats at a dose of 50 mg/kg; -13/-10", "assay_type": "functional", "procedure,_shortened": "as §1"}, "Rattus norvegicus [3]": {"system": "Rattus norvegicus", "experiment": "Delta BP refers to oral hypotensive activity of compound which is evaluated at 4 hr and 24 hr in restrained, normotensive conscious rats at a dose of 50 mg/kg; -17/-9", "assay_type": "functional", "procedure,_shortened": "as §1"}, "Rattus norvegicus [4]": {"system": "Rattus norvegicus", "experiment": "Delta BP refers to oral hypotensive activity of compound which is evaluated at 4 hr and 24 hr in restrained, normotensive conscious rats at a dose of 50 mg/kg; 1/0", "assay_type": "functional", "procedure,_shortened": "as §1"}, "[5]": {"target": "T1, Adrenergic receptor alpha-2 (Rattus norvegicus, UniProt P22086+P19328+P22909)", "T1 sequence (P22086 whole entry)": "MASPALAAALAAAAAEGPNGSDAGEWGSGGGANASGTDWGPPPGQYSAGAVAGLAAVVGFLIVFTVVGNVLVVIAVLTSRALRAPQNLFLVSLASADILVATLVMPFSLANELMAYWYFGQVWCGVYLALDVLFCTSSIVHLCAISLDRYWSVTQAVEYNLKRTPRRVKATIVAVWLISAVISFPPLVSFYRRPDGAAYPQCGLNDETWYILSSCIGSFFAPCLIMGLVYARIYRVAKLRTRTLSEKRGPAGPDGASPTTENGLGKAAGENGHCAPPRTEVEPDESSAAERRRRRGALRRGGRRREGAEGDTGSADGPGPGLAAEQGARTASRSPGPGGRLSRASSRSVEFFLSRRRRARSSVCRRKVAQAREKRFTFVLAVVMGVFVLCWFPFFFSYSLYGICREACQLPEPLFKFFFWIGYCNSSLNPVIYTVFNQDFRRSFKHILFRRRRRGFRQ", "T1 sequence (P19328 whole entry)": "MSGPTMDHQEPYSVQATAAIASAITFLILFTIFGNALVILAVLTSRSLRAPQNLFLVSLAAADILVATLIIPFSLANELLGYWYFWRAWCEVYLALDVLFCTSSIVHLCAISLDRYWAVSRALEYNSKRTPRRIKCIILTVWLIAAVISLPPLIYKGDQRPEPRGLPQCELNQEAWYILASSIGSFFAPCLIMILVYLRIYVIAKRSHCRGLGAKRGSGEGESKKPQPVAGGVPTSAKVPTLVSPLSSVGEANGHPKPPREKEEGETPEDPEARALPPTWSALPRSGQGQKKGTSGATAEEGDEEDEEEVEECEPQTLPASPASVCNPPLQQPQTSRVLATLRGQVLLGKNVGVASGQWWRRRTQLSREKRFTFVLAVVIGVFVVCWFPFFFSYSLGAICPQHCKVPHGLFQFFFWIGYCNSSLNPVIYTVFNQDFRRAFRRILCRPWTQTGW", "T1 sequence (P22909 whole entry)": "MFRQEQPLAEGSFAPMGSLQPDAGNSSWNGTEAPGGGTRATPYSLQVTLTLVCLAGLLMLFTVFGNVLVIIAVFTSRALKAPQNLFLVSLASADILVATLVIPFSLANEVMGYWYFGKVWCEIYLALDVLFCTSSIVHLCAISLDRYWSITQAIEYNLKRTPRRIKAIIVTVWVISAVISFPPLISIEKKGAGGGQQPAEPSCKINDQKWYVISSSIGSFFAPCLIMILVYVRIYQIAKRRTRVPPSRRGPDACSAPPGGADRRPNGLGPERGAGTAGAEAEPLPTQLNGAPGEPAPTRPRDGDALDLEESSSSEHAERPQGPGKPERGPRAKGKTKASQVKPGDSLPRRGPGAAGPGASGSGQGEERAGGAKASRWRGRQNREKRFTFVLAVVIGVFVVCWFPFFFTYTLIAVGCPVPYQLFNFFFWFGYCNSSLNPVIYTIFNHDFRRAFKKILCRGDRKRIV", "experiment": "Compound was tested for the inhibition of [3H]clonidine binding Alpha-2 adrenergic receptor of crude rat brain membrane"}, "[6]": {"target": "T2, Adrenergic receptor alpha-1 (Rattus norvegicus, UniProt P15823+P23944+P43140)", "T2 sequence (P15823 whole entry)": "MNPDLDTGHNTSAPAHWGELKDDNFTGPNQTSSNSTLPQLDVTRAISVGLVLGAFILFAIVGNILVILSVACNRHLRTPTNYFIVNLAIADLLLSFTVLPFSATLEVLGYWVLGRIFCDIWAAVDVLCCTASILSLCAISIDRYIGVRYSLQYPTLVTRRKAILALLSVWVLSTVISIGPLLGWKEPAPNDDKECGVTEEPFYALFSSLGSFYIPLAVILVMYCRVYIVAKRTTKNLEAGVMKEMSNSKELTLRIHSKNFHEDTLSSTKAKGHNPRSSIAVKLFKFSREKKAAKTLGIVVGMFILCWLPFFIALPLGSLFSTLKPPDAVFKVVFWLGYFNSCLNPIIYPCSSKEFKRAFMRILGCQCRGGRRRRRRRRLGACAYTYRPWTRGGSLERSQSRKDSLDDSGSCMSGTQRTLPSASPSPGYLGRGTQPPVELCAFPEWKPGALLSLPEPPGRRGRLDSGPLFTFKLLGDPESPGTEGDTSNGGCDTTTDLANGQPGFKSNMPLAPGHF", "T2 sequence (P23944 whole entry)": "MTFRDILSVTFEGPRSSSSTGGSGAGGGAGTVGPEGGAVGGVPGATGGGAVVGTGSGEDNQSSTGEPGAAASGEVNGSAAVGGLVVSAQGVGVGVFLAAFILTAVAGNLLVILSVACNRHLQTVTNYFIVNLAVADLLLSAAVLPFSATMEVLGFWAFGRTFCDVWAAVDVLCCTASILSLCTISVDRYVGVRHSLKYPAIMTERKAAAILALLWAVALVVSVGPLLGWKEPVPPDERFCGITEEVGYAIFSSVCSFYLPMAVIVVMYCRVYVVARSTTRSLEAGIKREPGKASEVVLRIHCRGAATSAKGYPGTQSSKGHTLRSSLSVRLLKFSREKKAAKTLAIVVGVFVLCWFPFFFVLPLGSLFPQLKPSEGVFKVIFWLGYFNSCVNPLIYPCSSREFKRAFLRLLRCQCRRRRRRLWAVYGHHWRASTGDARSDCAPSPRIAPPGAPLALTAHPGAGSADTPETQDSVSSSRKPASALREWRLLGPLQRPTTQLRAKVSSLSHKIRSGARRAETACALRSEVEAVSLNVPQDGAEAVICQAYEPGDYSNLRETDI", "T2 sequence (P43140 whole entry)": "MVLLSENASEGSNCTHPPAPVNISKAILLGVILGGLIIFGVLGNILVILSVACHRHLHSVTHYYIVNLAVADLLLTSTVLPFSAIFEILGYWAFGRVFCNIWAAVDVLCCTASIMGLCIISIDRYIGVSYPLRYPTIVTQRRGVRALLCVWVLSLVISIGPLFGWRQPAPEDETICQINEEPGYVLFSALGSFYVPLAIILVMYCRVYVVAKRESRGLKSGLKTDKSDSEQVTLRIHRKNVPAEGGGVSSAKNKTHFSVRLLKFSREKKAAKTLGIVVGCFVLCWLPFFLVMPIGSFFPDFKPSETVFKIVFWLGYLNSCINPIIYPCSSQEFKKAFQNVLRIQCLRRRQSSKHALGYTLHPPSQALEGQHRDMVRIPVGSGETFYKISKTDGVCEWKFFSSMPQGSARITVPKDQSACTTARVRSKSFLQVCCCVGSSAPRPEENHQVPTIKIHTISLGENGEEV", "experiment": "Compound was tested for the inhibition of [3H]prazosin binding […] adrenergic receptor of crude rat brain membrane."}, "Rattus norvegicus [7]": {"system": "Rattus norvegicus", "experiment": "Delta BP refers to oral hypotensive activity of compound which is evaluated at 4 hr and 24 hr in restrained, normotensive conscious rats at a dose of 50 mg/kg; -19/-19", "assay_type": "functional", "procedure,_shortened": "as §1"}, "Rattus norvegicus [8]": {"system": "Rattus norvegicus", "experiment": "Delta BP refers to oral hypotensive activity of compound which is evaluated at 4 hr and 24 hr in restrained, normotensive conscious rats at a dose of 50 mg/kg; -16/-10", "assay_type": "functional", "details": "dose 15 mg/kg, in the assay text read “dose of 15 mg/kg” for “dose of 50 mg/kg”", "procedure,_shortened": "as §1"}, "Rattus norvegicus [9]": {"system": "Rattus norvegicus", "experiment": "Delta BP refers to oral hypotensive activity of compound which is evaluated at 4 hr and 24 hr in restrained, normotensive conscious rats at a dose of 50 mg/kg; -24/-5", "assay_type": "functional", "procedure,_shortened": "as §1"}, "Rattus norvegicus [10]": {"system": "Rattus norvegicus", "experiment": "Delta BP refers to oral hypotensive activity of compound which is evaluated at 4 hr and 24 hr in restrained, normotensive conscious rats at a dose of 50 mg/kg; -17/-20", "assay_type": "functional", "procedure,_shortened": "as §1"}},
  "data": [
    {"smiles": "COc1cc2c(cc1OC)C(C)(CCCN1CCN(c3ccccn3)CC1)OCC2", "note": "(stereo not given)", "values": [
      {"measurement": "Delta blood pressure", "setting": "Rattus norvegicus [1]", "result": -11, "unit": "mmHg"}
    ]},
    {"smiles": "COc1cc2c(cc1OC)C(CCN1CCN(c3ccccc3)CC1)OCC2", "note": "(stereo not given)", "values": [
      {"measurement": "Delta blood pressure", "setting": "Rattus norvegicus [2]", "result": -13, "unit": "mmHg"}
    ]},
    {"smiles": "COc1cc2c(cc1OC)C(C)(CCN1CCN(c3ccccc3)CC1)OCC2", "note": "(stereo not given)", "values": [
      {"measurement": "Delta blood pressure", "setting": "Rattus norvegicus [3]", "result": -17, "unit": "mmHg"}
    ]},
    {"smiles": "COc1cc2c(cc1OC)C(CCN1CCN(c3cccc(Cl)c3)CC1)OCC2", "note": "(stereo not given)", "values": [
      {"measurement": "Delta blood pressure", "setting": "Rattus norvegicus [4]", "result": 1, "unit": "mmHg"}
    ]},
    {"smiles": "COc1cc2c(cc1OC)C(CCN1CCN(c3ccc(F)cc3)CC1)OCCC2", "note": "(stereo not given)", "values": [
      {"measurement": "Ki", "setting": "[5]", "result": 0.307, "unit": "µM"},
      {"measurement": "Ki", "setting": "[6]", "result": 0.004, "unit": "µM"}
    ]},
    {"smiles": "COc1cc2c(cc1OC)C(CCCN1CCN(c3ccccc3)CC1)(c1ccc(F)cc1)OCC2", "note": "(stereo not given)", "values": [
      {"measurement": "Delta blood pressure", "setting": "Rattus norvegicus [7]", "result": -19, "unit": "mmHg"},
      {"measurement": "Delta blood pressure", "setting": "Rattus norvegicus [8]", "result": -16, "unit": "mmHg"}
    ]},
    {"smiles": "COc1cc2c(cc1OC)C(CN1CCN(c3ccccc3C)CC1)OCC2", "note": "(stereo not given)", "values": [
      {"measurement": "Delta blood pressure", "setting": "Rattus norvegicus [9]", "result": -24, "unit": "mmHg"}
    ]},
    {"smiles": "COc1cc2c(cc1OC)C(CCN1CCN(c3ccccc3C)CC1)OC(C)(C)C2", "note": "(stereo not given)", "values": [
      {"measurement": "Delta blood pressure", "setting": "Rattus norvegicus [10]", "result": -17, "unit": "mmHg"}
    ]}
  ]
}
